The source made the active and inactive calls. The calls are words filed in the database; no cut-off is given here.

The target of data set [1] is Phosphodiesterase 4 (Homo sapiens) (UniProt P27815+Q08499+Q07343+Q08493). As to the kind of experiment: Activity at PDE4 at 10 uM. Format: protein assay. Summed up:
(§1)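 Broad selectivity panel (over 70 receptors, ion channels and neuronal receptors, PDE1-6 included) run at a single 10 µM concentration.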

Data set [2] has as its target D(2) dopamine receptor (Rattus norvegicus) (UniProt P61169). The data set is described as follows: Agonist activity at rat D2 receptor in HEK293 cells coexpressing G-alpha-qo5 by FLIPR relative to dopamine upto 10 uM. It counts as functional, cell-based. Summed up: (§2)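 Ca2+ flux by FLIPR in HEK cells cotransfected with the D2 receptor (human, ferret or rat) plus chimeric G protein Gqo5.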

Data set [3] is described as follows: Bioavailability in rat at 1 mg/kg, sc. The conditions noted are these: in vivo. Format: ADME, organism-based. Summed up: (§3)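 Single 1 mg/kg dose given iv, sc or orally to Sprague-Dawley rats, dogs and monkeys; plasma concentrations followed over time (mean ± SEM, n = 3). Cmax, AUC, half-life, clearance and bioavailability calculated from the curves.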
Data set [4] in a line: AUC in monkey at 1 mg/kg, po. It counts as ADME, organism-based, Macaca mulatta. The arrangement: dose 1 mg/kg, route oral. The conditions noted are these: rhesus monkey, plasma. Summed up:
as §3

Another data set deals with T1, D(4) dopamine receptor (Homo sapiens, UniProt P21917).
T1 sequence (P21917 whole entry): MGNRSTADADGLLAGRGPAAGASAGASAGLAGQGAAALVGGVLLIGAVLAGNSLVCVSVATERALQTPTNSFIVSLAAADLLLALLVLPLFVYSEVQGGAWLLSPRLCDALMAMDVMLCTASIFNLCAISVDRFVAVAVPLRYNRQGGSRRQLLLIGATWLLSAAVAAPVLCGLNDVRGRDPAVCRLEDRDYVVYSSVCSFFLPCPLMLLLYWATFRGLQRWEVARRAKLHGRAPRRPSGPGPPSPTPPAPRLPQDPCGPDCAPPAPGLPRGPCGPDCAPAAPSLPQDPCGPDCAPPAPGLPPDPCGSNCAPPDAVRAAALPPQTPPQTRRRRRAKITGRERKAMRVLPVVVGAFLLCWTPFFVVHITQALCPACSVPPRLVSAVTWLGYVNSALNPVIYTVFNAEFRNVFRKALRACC
As to the kind of experiment: Agonist activity at human D4.4 receptor in HEK293 cells coexpressing G-alpha-qo5 by FLIPR. It counts as functional, cell-based.

For data set [5], the target named is cGMP-specific 3',5'-cyclic phosphodiesterase (Homo sapiens) (UniProt O76074). The data set is described as follows: Activity at PDE5 at 10 uM. Summed up:
as §1

Data set [6] addresses cGMP-dependent 3',5'-cyclic phosphodiesterase (Homo sapiens) (UniProt O00408). As to the kind of experiment: Activity at PDE2 at 10 uM. Summed up:
as §1

The nature of data set [7]: Agonist activity at ferret D4 receptor in HEK293 cells coexpressing G-alpha-qo5 by FLIPR. It counts as functional, cell-based, Mustela putorius furo. The note with it: Mustela putorius. Summed up:
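HEK cells cotransfected with ferret D4 receptor and chimeric G protein Gqo5, with receptor activation read as a calcium flux signal on FLIPR. EC50 is the concentration giving half-maximal activation.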

Data set [8] can be described thus: Effect on canine cardiac Purkinje fiber repolarization measured as prolongation of action potential duration at 1 ug/mL. Format: functional, Canis lupus familiaris. Summed up:
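Canine Purkinje fibers impaled with 3 M KCl microelectrodes. Fibers accepted with resting potential below -80 mV and APD 300-500 ms. Paced at BCL 2 s, then 800 and 400 ms. Two ascending concentrations applied, each after 25 min equilibration. APD90 measured at all three rates.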

Data set [9] in a line: AUC in rat at 1 mg/kg, sc. It counts as ADME, organism-based. Also on record: dose 1 mg/kg, route subcutaneous. The conditions noted are these: plasma. Summed up:
as §3

A short description of data set [10]: Cmax in rat at 1 mg/kg, po. It counts as ADME, organism-based. The arrangement: dose 1 mg/kg, route oral. The note with it: in vivo. Summed up: as §3
A further data set addresses D(2) dopamine receptor (Homo sapiens, UniProt P14416). As to the kind of experiment: Agonist activity at human D2 receptor in HEK293 cells coexpressing G-alpha-qo5 by FLIPR relative to dopamine upto 10 uM. Format: functional, cell-based. Summed up:
as §2

The target of data set [11] is D(3) dopamine receptor (Homo sapiens) (UniProt P35462). As to the kind of experiment: Agonist activity at human D3 receptor in HEK293 cells coexpressing G-alpha-qo5 by FLIPR upto 10 uM. It counts as functional, cell-based.
Chain of D(3) dopamine receptor (Homo sapiens) (P35462 whole entry): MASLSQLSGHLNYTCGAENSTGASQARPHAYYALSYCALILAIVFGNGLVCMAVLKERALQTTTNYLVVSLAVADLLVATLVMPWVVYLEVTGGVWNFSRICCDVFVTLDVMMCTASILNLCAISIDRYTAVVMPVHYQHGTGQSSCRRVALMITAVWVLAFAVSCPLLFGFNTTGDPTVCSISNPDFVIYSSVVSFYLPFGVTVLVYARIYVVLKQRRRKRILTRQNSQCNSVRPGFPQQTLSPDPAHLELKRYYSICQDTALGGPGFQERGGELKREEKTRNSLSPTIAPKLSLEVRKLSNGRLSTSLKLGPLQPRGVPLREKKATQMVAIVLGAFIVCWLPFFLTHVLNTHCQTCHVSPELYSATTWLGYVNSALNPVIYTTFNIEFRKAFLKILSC
Data set [12] deals with T2, D(4) dopamine receptor (Homo sapiens) (UniProt P21917).
T2 sequence (whole entry): T1 sequence (P21917 whole entry)
The data set is described as follows: Activity at human D4.4 receptor in HEK293 cells co-expressing Galphaqo5 by FLIPR. Format: functional, cell-based. The conditions noted are these: filed as agonist.

Chain of cGMP-dependent 3',5'-cyclic phosphodiesterase (Homo sapiens) (O00408 whole entry): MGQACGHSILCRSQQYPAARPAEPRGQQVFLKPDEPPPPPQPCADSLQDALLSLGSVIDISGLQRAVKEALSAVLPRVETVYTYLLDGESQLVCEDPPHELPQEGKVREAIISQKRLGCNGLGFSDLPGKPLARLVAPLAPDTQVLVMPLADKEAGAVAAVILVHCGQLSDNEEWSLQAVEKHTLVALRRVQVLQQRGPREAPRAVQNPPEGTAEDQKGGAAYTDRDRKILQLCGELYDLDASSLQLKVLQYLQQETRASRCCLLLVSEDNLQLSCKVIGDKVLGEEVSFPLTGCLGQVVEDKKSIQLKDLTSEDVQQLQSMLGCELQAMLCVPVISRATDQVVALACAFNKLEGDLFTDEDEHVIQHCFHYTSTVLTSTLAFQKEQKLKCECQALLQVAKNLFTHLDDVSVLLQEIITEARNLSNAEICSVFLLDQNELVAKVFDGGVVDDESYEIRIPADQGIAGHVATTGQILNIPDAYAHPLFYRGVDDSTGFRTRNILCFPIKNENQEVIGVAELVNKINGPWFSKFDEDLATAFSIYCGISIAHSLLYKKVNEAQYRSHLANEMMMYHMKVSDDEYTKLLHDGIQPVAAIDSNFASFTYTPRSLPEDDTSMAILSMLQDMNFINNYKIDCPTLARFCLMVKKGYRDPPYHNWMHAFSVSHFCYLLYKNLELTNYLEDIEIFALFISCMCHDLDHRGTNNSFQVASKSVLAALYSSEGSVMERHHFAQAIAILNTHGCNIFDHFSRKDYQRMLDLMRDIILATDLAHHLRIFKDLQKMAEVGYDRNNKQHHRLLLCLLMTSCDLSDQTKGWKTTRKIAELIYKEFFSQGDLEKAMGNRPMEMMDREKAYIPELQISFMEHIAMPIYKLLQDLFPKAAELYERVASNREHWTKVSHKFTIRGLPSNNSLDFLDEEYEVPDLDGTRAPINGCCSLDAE
Chain of D(2) dopamine receptor (Rattus norvegicus) (P61169 whole entry): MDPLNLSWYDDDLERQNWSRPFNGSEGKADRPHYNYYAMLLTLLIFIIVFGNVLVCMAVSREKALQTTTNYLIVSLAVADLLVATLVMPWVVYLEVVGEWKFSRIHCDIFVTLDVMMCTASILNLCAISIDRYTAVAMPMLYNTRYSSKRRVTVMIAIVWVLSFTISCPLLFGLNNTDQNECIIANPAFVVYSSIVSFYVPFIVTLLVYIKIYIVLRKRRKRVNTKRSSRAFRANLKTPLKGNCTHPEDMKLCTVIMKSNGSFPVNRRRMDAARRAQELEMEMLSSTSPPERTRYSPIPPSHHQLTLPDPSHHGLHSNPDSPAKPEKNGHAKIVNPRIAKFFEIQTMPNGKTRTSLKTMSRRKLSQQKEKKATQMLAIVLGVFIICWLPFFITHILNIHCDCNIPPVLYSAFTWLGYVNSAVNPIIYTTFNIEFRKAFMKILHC
Chain of D(2) dopamine receptor (P14416 whole entry): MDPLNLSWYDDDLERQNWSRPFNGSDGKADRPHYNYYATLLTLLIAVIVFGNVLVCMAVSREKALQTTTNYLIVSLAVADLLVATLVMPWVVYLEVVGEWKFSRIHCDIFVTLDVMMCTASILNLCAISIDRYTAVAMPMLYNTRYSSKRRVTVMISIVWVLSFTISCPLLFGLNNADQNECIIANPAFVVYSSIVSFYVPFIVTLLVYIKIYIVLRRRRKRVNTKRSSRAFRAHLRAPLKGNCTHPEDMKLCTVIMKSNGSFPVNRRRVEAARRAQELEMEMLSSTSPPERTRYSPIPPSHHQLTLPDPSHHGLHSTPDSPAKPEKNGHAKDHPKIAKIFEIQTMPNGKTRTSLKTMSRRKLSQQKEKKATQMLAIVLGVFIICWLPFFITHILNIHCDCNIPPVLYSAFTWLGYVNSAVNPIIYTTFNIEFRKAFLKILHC

Regarding `Cc1cccc(C(=O)NCN2CCC(c3cccc[n+]3[O-])CC2)c1`, the result (in [1]; in data set [2]; in data set [5]; in data set [6]; at D(2) dopamine receptor; in data set [11]) was inactive. The same molecule came in with a bioavailability in data set [3] of 84%. Besides, the AUC in data set [4] came out at 2280 ng·h/mL; in data set [9] it was 1140 ng·h/mL. The EC50 on D(4) dopamine receptor is 89 nM; in data set [7], 160 nM. Besides, the Activity was 0.6% in [8] and “Agonist” in [12]. The Cmax in data set [10] was 417 ng/mL.

A word on the bioavailability: it is the share of a dose that reaches the circulation, judged against a reference dose that is usually intravenous. For orientation: AUC means concentration integrated over time. Broadly, the EC50 is the midpoint of the concentration-response curve. Usually Cmax stands for the peak of the concentration-time curve.

(Values after ChEMBL document CHEMBL1137302 (J Med Chem, 2006).)
